Values after ≈ are worked out from the molar mass of the structure shown.
Columns and labels:
Assay type in all cases: functional
[1] = tested on: Staphylococcus aureus; experiment: Antibacterial activity against tetracycline-susceptible Staphylococcus aureus ATCC 13709 Smith isolate SA100
Method in brief: (§1)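 Broth microdilution MIC following CLSI methods in cation-adjusted Mueller Hinton broth, prepared fresh and held at 4 °C before testing. Defibrinated horse blood added to the medium where appropriate. Runs accepted when quality control ranges for comparator antibiotics and ATCC QC strains were met.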

[2] = tested on: Staphylococcus aureus; experiment: Antibacterial activity against tetracycline-resistant Staphylococcus aureus isolate SA161 expressing TetM gene; method in brief: as §1
[3] = tested on: Staphylococcus aureus; experiment: Antibacterial activity against tetracycline-resistant Staphylococcus aureus isolate SA158 expressing TetK gene
[4] = tested on: Streptococcus pneumoniae; experiment: Antibacterial activity against Streptococcus pneumoniae ATCC 49619 isolate 106
Method in brief: (§2)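 MIC by broth microdilution in liquid medium per CLSI, in cation-adjusted Mueller Hinton broth made fresh and held at 4 °C before testing. Horse blood (defibrinated) added to the medium where appropriate. Runs were accepted only when the comparator antibiotics and ATCC QC strains fell within their recommended ranges.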

[5] = tested on: Streptococcus pneumoniae; experiment: Antibacterial activity against tetracycline-resistant Streptococcus pneumoniae isolate 160 expressing tetM gene
[6] = tested on: Escherichia coli; experiment: Antibacterial activity against Escherichia coli ATCC 25922 isolate 107; method in brief: as §2
[7] = tested on: Escherichia coli; experiment: Antibacterial activity against Escherichia coli isolate EC155 expressing tetA gene; method in brief: as §2
[8] = tested on: Klebsiella pneumoniae; experiment: Antibacterial activity against Klebsiella pneumoniae ATCC 13883; method in brief: as §2
[9] = tested on: Staphylococcus aureus; experiment: Antibacterial activity against Staphylococcus aureus ATCC 13709 infected in CD-1 mouse assessed as increase in survival at 3 mg/kg, iv administered as single dose 1 hr post infection measured after 48 hrs post infection
Method in brief: (§3)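 Mouse septicemia screen: S. aureus grown to log phase, diluted in 5% mucin to give 90% mortality within 48 h, inoculum 1.98 × 10⁶ CFU/mouse, 0.5 mL intraperitoneal into female CD-1 mice (18−20 g). Six mice per group. Single 30 mg/kg oral gavage or 3 mg/kg IV dose 1 h post infection. Infection controls received sterile water vehicle. Survival recorded at 48 h.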

[10] = tested on: Staphylococcus aureus; experiment: Antibacterial activity against Staphylococcus aureus ATCC 13709 infected in CD-1 mouse assessed as increase in survival at 30 mg/kg, po administered as single dose 1 hr post infection measured after 48 hrs post infection; method in brief: as §3
[11] = tested on: Staphylococcus aureus; experiment: Antibacterial activity against Staphylococcus aureus ATCC 13709 infected in po dosed CD-1 mouse assessed as increase in survival administered as single dose 1 hr post infection measured after 48 hrs post infection; details: ATCC 13709, po, read-out: PD50

| SMILES | MIC [1] | MIC [2] | MIC [3] | MIC [4] | MIC [5] | MIC [6] | MIC [7] | MIC [8] | survival at 3 mg/kg [9] | survival at 30 mg/kg [10] | ED50 [11] |
| --- | --- | --- | --- | --- | --- | --- | --- | --- | --- | --- | --- |
| CN(C)[C@@H]1C(O)=C(C(N)=O)C(=O)[C@@]2(O)C(O)=C3C(=O)c4c(O)c(NS(C)(=O)=O)cc(F)c4C[C@H]3C[C@@H]12 | 0.13 µg/mL (≈ 0.247 µM) | 0.25 µg/mL (≈ 0.476 µM) | 4 µg/mL (≈ 7.61 µM) | 0.016 µg/mL (≈ 0.0304 µM) | 0.016 µg/mL (≈ 0.0304 µM) | 0.25 µg/mL (≈ 0.476 µM) | > 32 µg/mL | 2 µg/mL (≈ 3.81 µM) | 100% | 50% | > 30 mg/kg |
| CC(C)CCNc1cc(F)c2c(c1O)C(=O)C1=C(O)[C@]3(O)C(=O)C(C(N)=O)=C(O)[C@@H](N(C)C)[C@@H]3C[C@@H]1C2 | 0.25 µg/mL (≈ 0.483 µM) | 0.5 µg/mL (≈ 0.966 µM) | 0.13 µg/mL (≈ 0.251 µM) | 2 µg/mL (≈ 3.86 µM) | 4 µg/mL (≈ 7.73 µM) | > 32 µg/mL | > 32 µg/mL | > 32 µg/mL | 17% | 33% | > 60 mg/kg |
| CNC(=O)Nc1cc(F)c2c(c1O)C(=O)C1=C(O)[C@]3(O)C(=O)C(C(N)=O)=C(O)[C@@H](N(C)C)[C@@H]3C[C@@H]1C2 | 0.25 µg/mL (≈ 0.496 µM) | 2 µg/mL (≈ 3.96 µM) | 16 µg/mL (≈ 31.7 µM) | 0.031 µg/mL (≈ 0.0615 µM) | 0.5 µg/mL (≈ 0.991 µM) | 1 µg/mL (≈ 1.98 µM) | > 32 µg/mL | 4 µg/mL (≈ 7.93 µM) | 83% | 33% | > 30 mg/kg |
| CN(C)[C@@H]1C(O)=C(C(N)=O)C(=O)[C@@]2(O)C(O)=C3C(=O)c4c(O)c(NC(=O)[C@@H]5C[C@H](F)CN5C)cc(F)c4C[C@H]3C[C@@H]12 | 0.13 µg/mL (≈ 0.225 µM) | 0.5 µg/mL (≈ 0.867 µM) | 0.063 µg/mL (≈ 0.109 µM) | 0.016 µg/mL (≈ 0.0278 µM) | 0.016 µg/mL (≈ 0.0278 µM) | 2 µg/mL (≈ 3.47 µM) | > 32 µg/mL | 16 µg/mL (≈ 27.8 µM) | 83% | 33% | – |
| CCN1CCC[C@H]1C(=O)Nc1cc(F)c2c(c1O)C(=O)C1=C(O)[C@]3(O)C(=O)C(C(N)=O)=C(O)[C@@H](N(C)C)[C@@H]3C[C@@H]1C2 | 0.031 µg/mL (≈ 0.0541 µM) | 0.13 µg/mL (≈ 0.227 µM) | 0.031 µg/mL (≈ 0.0541 µM) | ≤ 0.016 µg/mL | ≤ 0.016 µg/mL | 0.13 µg/mL (≈ 0.227 µM) | 4 µg/mL (≈ 6.99 µM) | – | 67% | 40% | – |
| CN(C)[C@@H]1C(O)=C(C(N)=O)C(=O)[C@@]2(O)C(O)=C3C(=O)c4c(O)c(NC(=O)c5nccs5)cc(F)c4C[C@H]3C[C@@H]12 | 0.063 µg/mL (≈ 0.113 µM) | 0.13 µg/mL (≈ 0.233 µM) | 0.063 µg/mL (≈ 0.113 µM) | 2 µg/mL (≈ 3.58 µM) | 4 µg/mL (≈ 7.16 µM) | > 32 µg/mL | > 32 µg/mL | > 32 µg/mL | 17% | 0% | – |
| CN(C)c1cc(F)c2c(c1O)C(=O)C1=C(O)[C@]3(O)C(=O)C(C(N)=O)=C(O)[C@@H](N(C)C)[C@@H]3C[C@@H]1C2 | 1 µg/mL (≈ 2.1 µM) | 4 µg/mL (≈ 8.41 µM) | 4 µg/mL (≈ 8.41 µM) | 0.25 µg/mL (≈ 0.526 µM) | 4 µg/mL (≈ 8.41 µM) | 4 µg/mL (≈ 8.41 µM) | 32 µg/mL (≈ 67.3 µM) | 8 µg/mL (≈ 16.8 µM) | – | – | – |
| CN(C)[C@@H]1C(O)=C(C(N)=O)C(=O)[C@@]2(O)C(O)=C3C(=O)c4c(O)c(CNC(=O)CNC(C)(C)C)cc(F)c4C[C@H]3C[C@@H]12 | 16 µg/mL (≈ 27.8 µM) | > 32 µg/mL | 16 µg/mL (≈ 27.8 µM) | 0.5 µg/mL (≈ 0.87 µM) | 4 µg/mL (≈ 6.96 µM) | 32 µg/mL (≈ 55.7 µM) | > 32 µg/mL | > 32 µg/mL | – | – | – |
| CN(C)[C@@H]1C(O)=C(C(N)=O)C(=O)[C@@]2(O)C(O)=C3C(=O)c4c(O)c(NCCNC(C)(C)C)cc(F)c4C[C@H]3C[C@@H]12 | 1 µg/mL (≈ 1.83 µM) | 4 µg/mL (≈ 7.32 µM) | 1 µg/mL (≈ 1.83 µM) | 0.125 µg/mL (≈ 0.229 µM) | 0.25 µg/mL (≈ 0.457 µM) | 2 µg/mL (≈ 3.66 µM) | 16 µg/mL (≈ 29.3 µM) | 8 µg/mL (≈ 14.6 µM) | – | – | – |
| CN(C)[C@@H]1C(O)=C(C(N)=O)C(=O)[C@@]2(O)C(O)=C3C(=O)c4c(O)c(N)cc(F)c4C[C@H]3C[C@@H]12 | 0.25 µg/mL (≈ 0.559 µM) | 2 µg/mL (≈ 4.47 µM) | 2 µg/mL (≈ 4.47 µM) | 0.25 µg/mL (≈ 0.559 µM) | 4 µg/mL (≈ 8.94 µM) | 2 µg/mL (≈ 4.47 µM) | 32 µg/mL (≈ 71.5 µM) | 4 µg/mL (≈ 8.94 µM) | – | – | – |
| CN(C)[C@@H]1C(O)=C(C(N)=O)C(=O)[C@@]2(O)C(O)=C3C(=O)c4c(O)c(Nc5ccncn5)cc(F)c4C[C@H]3C[C@@H]12 | 0.25 µg/mL (≈ 0.476 µM) | 2 µg/mL (≈ 3.81 µM) | 2 µg/mL (≈ 3.81 µM) | 0.063 µg/mL (≈ 0.12 µM) | 0.5 µg/mL (≈ 0.951 µM) | 2 µg/mL (≈ 3.81 µM) | > 32 µg/mL | 8 µg/mL (≈ 15.2 µM) | – | – | – |
| CCCNc1cc(F)c2c(c1O)C(=O)C1=C(O)[C@]3(O)C(=O)C(C(N)=O)=C(O)[C@@H](N(C)C)[C@@H]3C[C@@H]1C2 | 0.5 µg/mL (≈ 1.02 µM) | 0.5 µg/mL (≈ 1.02 µM) | 0.5 µg/mL (≈ 1.02 µM) | 1 µg/mL (≈ 2.04 µM) | 4 µg/mL (≈ 8.17 µM) | 32 µg/mL (≈ 65.4 µM) | > 32 µg/mL | > 32 µg/mL | – | – | – |
| Cc1cc(C(=O)Nc2cc(F)c3c(c2O)C(=O)C2=C(O)[C@]4(O)C(=O)C(C(N)=O)=C(O)[C@@H](N(C)C)[C@@H]4C[C@@H]2C3)no1 | 0.25 µg/mL (≈ 0.449 µM) | 0.5 µg/mL (≈ 0.898 µM) | 0.5 µg/mL (≈ 0.898 µM) | 2 µg/mL (≈ 3.59 µM) | 2 µg/mL (≈ 3.59 µM) | > 32 µg/mL | > 32 µg/mL | > 32 µg/mL | – | – | – |
| CN(C)c1cccc(C(=O)Nc2cc(F)c3c(c2O)C(=O)C2=C(O)[C@]4(O)C(=O)C(C(N)=O)=C(O)[C@@H](N(C)C)[C@@H]4C[C@@H]2C3)c1 | 0.13 µg/mL (≈ 0.219 µM) | 0.13 µg/mL (≈ 0.219 µM) | 0.13 µg/mL (≈ 0.219 µM) | > 32 µg/mL | > 32 µg/mL | > 32 µg/mL | > 32 µg/mL | > 32 µg/mL | – | – | – |
| CN(C)[C@@H]1C(O)=C(C(N)=O)C(=O)[C@@]2(O)C(O)=C3C(=O)c4c(O)c(NC(=O)[C@@H]5CCCN5)cc(F)c4C[C@H]3C[C@@H]12 | 0.25 µg/mL (≈ 0.459 µM) | 0.5 µg/mL (≈ 0.918 µM) | 0.5 µg/mL (≈ 0.918 µM) | 0.016 µg/mL (≈ 0.0294 µM) | 0.016 µg/mL (≈ 0.0294 µM) | 1 µg/mL (≈ 1.84 µM) | 16 µg/mL (≈ 29.4 µM) | 1 µg/mL (≈ 1.84 µM) | 100% | 0% | – |
| CN(C)[C@@H]1C(O)=C(C(N)=O)C(=O)[C@@]2(O)C(O)=C3C(=O)c4c(O)c(NC(=O)c5cccn5C)cc(F)c4C[C@H]3C[C@@H]12 | 0.25 µg/mL (≈ 0.451 µM) | 0.5 µg/mL (≈ 0.902 µM) | 0.5 µg/mL (≈ 0.902 µM) | 8 µg/mL (≈ 14.4 µM) | 8 µg/mL (≈ 14.4 µM) | > 32 µg/mL | > 32 µg/mL | > 32 µg/mL | – | – | – |
| CN(C)[C@@H]1C(O)=C(C(N)=O)C(=O)[C@@]2(O)C(O)=C3C(=O)c4c(O)c(NC(=O)c5cccnc5)cc(F)c4C[C@H]3C[C@@H]12 | 2 µg/mL (≈ 3.62 µM) | 4 µg/mL (≈ 7.24 µM) | 16 µg/mL (≈ 29 µM) | 1 µg/mL (≈ 1.81 µM) | 2 µg/mL (≈ 3.62 µM) | > 32 µg/mL | > 32 µg/mL | > 32 µg/mL | – | – | – |
| CN(C)c1ccccc1C(=O)Nc1cc(F)c2c(c1O)C(=O)C1=C(O)[C@]3(O)C(=O)C(C(N)=O)=C(O)[C@@H](N(C)C)[C@@H]3C[C@@H]1C2 | 0.13 µg/mL (≈ 0.219 µM) | 0.13 µg/mL (≈ 0.219 µM) | 0.063 µg/mL (≈ 0.106 µM) | 32 µg/mL (≈ 53.8 µM) | > 32 µg/mL | > 32 µg/mL | > 32 µg/mL | > 32 µg/mL | – | – | – |
| COc1cccc(C(=O)Nc2cc(F)c3c(c2O)C(=O)C2=C(O)[C@]4(O)C(=O)C(C(N)=O)=C(O)[C@@H](N(C)C)[C@@H]4C[C@@H]2C3)c1 | 0.13 µg/mL (≈ 0.224 µM) | 0.25 µg/mL (≈ 0.43 µM) | 0.13 µg/mL (≈ 0.224 µM) | > 32 µg/mL | > 32 µg/mL | > 32 µg/mL | > 32 µg/mL | > 32 µg/mL | – | – | – |

— ChEMBL document CHEMBL2057101, “Fluorocyclines. 2. Optimization of the C-9 side-chain for antibacterial activity and oral efficacy” (J Med Chem, 2012)
